Legend:
Type in all cases: functional
HaCaT [1] = experiment: Anti-inflammatory activity in human HaCaT cells assessed as inhibition of LPS-induced TNF-alpha production at 12.5 uM after 24 hrs by ELISA relative to LPS alone
Method in brief: (§1)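 HaCaT keratinocytes (DMEM, 4 g/L glucose, 10% FBS, 1% pen-strep) seeded 5 × 10^3 cells/well and allowed to adhere 24 h. Compounds added for 1 h alone, then with E. coli LPS (5 μg/mL) for 24 h. IL-6 or TNF-α measured in supernatants by ELISA (pg/mL) and expressed as % inhibition vs LPS alone. Indomethacin 10 μM served as reference. Mean ± SEM, n = 3.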

HaCaT [2] = experiment: Anti-inflammatory activity in human HaCaT cells assessed as inhibition of LPS-induced TNF-alpha production at 50 uM after 24 hrs by ELISA relative to LPS alone; method in brief: as §1
HaCaT [3] = experiment: Anti-inflammatory activity in human HaCaT cells assessed as inhibition of LPS-induced occluding expression at 50 uM after 24 hrs by FACS analysis (rvb = 30.17 +/- 5.98)
HaCaT [4] = experiment: Anti-inflammatory activity in human HaCaT cells assessed as inhibition of LPS-induced nitrotyrosine production at 25 uM after 24 hrs by FACS analysis relative to LPS alone
Method in brief: (§2)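 Cells were HaCaT seeded at 5 × 10^3 cells/well and pretreated with compound 1 h, then exposed to LPS (5 μg/mL) for 24 h. They were collected, PBS-washed, fixed 20 min and permeabilized 30 min, then stained 1 h with anti-nitrotyrosine antibody plus fluorescent secondary. Fluorescence was read by flow cytometry and expressed as % inhibition vs LPS alone. Mean ± SEM, n = 3.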

HaCaT [5] = experiment: Anti-inflammatory activity in human HaCaT cells assessed as inhibition of LPS-induced IL-6 production at 12.5 uM after 24 hrs by ELISA relative to LPS alone; method in brief: as §1
HaCaT [6] = experiment: Anti-inflammatory activity in human HaCaT cells assessed as inhibition of LPS-induced nitrotyrosine production at 12.5 uM after 24 hrs by FACS analysis relative to LPS alone; method in brief: as §2
HaCaT [7] = experiment: Anti-inflammatory activity in human HaCaT cells assessed as inhibition of LPS-induced claudin-1 expression at 25 uM after 24 hrs by FACS analysis (rvb = 31.19 +/- 0.77)
HaCaT [8] = experiment: Anti-inflammatory activity in human HaCaT cells assessed as inhibition of LPS-induced TNF-alpha production at 25 uM after 24 hrs by ELISA relative to LPS alone; method in brief: as §1
HaCaT [9] = experiment: Anti-inflammatory activity in human HaCaT cells assessed as inhibition of LPS-induced claudin-1 expression at 50 uM after 24 hrs by FACS analysis (rvb = 31.19 +/- 0.77)
HaCaT [10] = experiment: Anti-inflammatory activity in human HaCaT cells assessed as inhibition of LPS-induced occluding expression at 25 uM after 24 hrs by FACS analysis (rvb = 30.17 +/- 5.98)
HaCaT [11] = experiment: Anti-inflammatory activity in human HaCaT cells assessed as inhibition of LPS-induced IL-6 production at 50 uM after 24 hrs by ELISA relative to LPS alone; method in brief: as §1
HaCaT [12] = experiment: Anti-inflammatory activity in human HaCaT cells assessed as inhibition of LPS-induced nitrotyrosine production at 50 uM after 24 hrs by FACS analysis relative to LPS alone; method in brief: as §2
HaCaT [13] = experiment: Anti-inflammatory activity in human HaCaT cells assessed as inhibition of LPS-induced claudin-1 expression at 12.5 uM after 24 hrs by FACS analysis (rvb = 31.19 +/- 0.77)
HaCaT [14] = experiment: Anti-inflammatory activity in human HaCaT cells assessed as inhibition of LPS-induced occluding expression at 12.5 uM after 24 hrs by FACS analysis (rvb = 30.17 +/- 5.98)
HaCaT [15] = experiment: Anti-inflammatory activity in human HaCaT cells assessed as inhibition of LPS-induced IL-6 production at 25 uM after 24 hrs by ELISA relative to LPS alone; method in brief: as §1

| SMILES | inhibition at 12.5 µM (HaCaT [1]) [%] | inhibition at 50 µM (HaCaT [2]) [%] | Flu intensity (HaCaT [3]) | inhibition at 25 µM (HaCaT [4]) [%] | inhibition at 12.5 µM (HaCaT [5]) [%] | inhibition at 12.5 µM (HaCaT [6]) [%] | Flu intensity (HaCaT [7]) | inhibition at 25 µM (HaCaT [8]) [%] | Flu intensity (HaCaT [9]) | Flu intensity (HaCaT [10]) | inhibition at 50 µM (HaCaT [11]) [%] | inhibition at 50 µM (HaCaT [12]) [%] | Flu intensity (HaCaT [13]) | Flu intensity (HaCaT [14]) | inhibition at 25 µM (HaCaT [15]) [%] |
| --- | --- | --- | --- | --- | --- | --- | --- | --- | --- | --- | --- | --- | --- | --- | --- |
| CO[C@H]1C[C@]2(CC[C@@]3(O2)[C@H](C)C(=O)[C@@H](O)[C@H]2C(C)(C)[C@H](O)CC[C@@]23C)CO1 | 44 | 65 | 35.8 | 15 | 38.5 | 0 | 22.27 | 55 | 31.45 | 23.48 | 78 | 38 | 14.39 | 18.89 | 68.5 |
| CC1=C(CCc2ccoc2)[C@@]2(C)CC[C@@H](O)C(C)(C)[C@@H]2[C@H](O)C1=O | 39.5 | 68 | 31.92 | 40 | 65.5 | 5 | 23.72 | 68 | 34.97 | 21.1 | 81 | 56 | 12.24 | 18.52 | 69 |
| CC1=C(CCC2=CC(O)OC2=O)[C@@]2(C)CC[C@@H](O)C(C)(C)[C@@H]2CC1=O (stereo not given in full) | 68 | 73.5 | 25.71 | 37 | 56 | 30 | 13.14 | 70.5 | 22.83 | 13.83 | 76 | 58.7 | 5.01 | 10.27 | 70.5 |
| CO[C@@H]1C[C@@]2(CC[C@@]3(O2)[C@H](C)C(=O)C[C@H]2C(C)(C)[C@H](O)CC[C@@]23C)C(=O)O1 | 41.5 | 56.5 | 25.11 | 40 | 75 | 14.3 | 24.86 | 50.5 | 32.36 | 18.73 | 76.5 | 57.5 | 8.09 | 9.09 | 75.5 |
| C[C@@H]1C(=O)C[C@H]2C(C)(C)[C@H](O)CC[C@]2(C)[C@@]1(O)CCc1ccoc1 | 37 | 65 | 32.27 | 30.5 | 48 | 6.33 | 30.04 | 62.5 | 36.5 | 24.34 | 69.5 | 46.3 | 19.29 | 17.8 | 64.5 |
| CC(=O)OC[C@@]1(C)[C@H](O)CC[C@]2(C)C(CCC3=CC(O)OC3=O)=C(C)C(=O)C[C@@H]12 (stereo not given in full) | 35 | 56.5 | 32.25 | 43 | 44.5 | 3.67 | 20.73 | 47.5 | 34.13 | 21.77 | 73.5 | 61.7 | 14.41 | 12.54 | 49.5 |
| COC1C=C(CCC2=C(C)C(=O)C[C@H]3C(C)(C)[C@H](O)CC[C@]23C)C(=O)O1 (stereo not given in full) | 52 | 72 | 34.73 | 29.5 | 65.5 | 0.5 | 20.46 | 68 | 27.21 | 22.64 | 74.5 | 59.3 | 16.74 | 18.46 | 74 |
| CC(=O)OC[C@@]1(C)[C@H](O)CC[C@]2(C)C(CCc3ccoc3)=C(C)C(=O)C[C@@H]12 | 0 | 44 | 31.34 | 44 | 66.5 | 0 | 14.18 | 25 | 17.12 | 19.18 | 73.5 | 58.3 | 6.86 | 13.27 | 67 |
| CC(=O)O[C@@H]1CC[C@@]2(C)[C@@H](C(=O)[C@H](O)[C@@H](C)[C@]2(O)CCc2ccoc2)C1(C)C | 15.6 | 68 | 22.88 | 42.7 | 73.5 | 9 | 16.35 | 62 | 26.08 | 16.06 | 80.5 | 56.3 | 14.96 | 10.89 | 77 |
| CO[C@@H]1C[C@]2(CC[C@@]3(O2)[C@H](C)C(=O)C[C@H]2C(C)(C)[C@H](O)CC[C@@]23C)CO1 | 44 | 68 | 24.77 | 21 | 63 | 0 | 22.52 | 62.5 | 33.58 | 18.59 | 76.5 | 39.3 | 13.55 | 8.82 | 71.5 |

From ChEMBL document CHEMBL4665743, “Labdane-Type Diterpenes from the Aerial Parts of Rydingia persica: Their Absolute Configurations and Protective Effects on LPS-Induced Inflammation in Keratinocytes” (2020)
